Experimental data taken from ChEMBL document CHEMBL1153456, “Synthesis and opioid receptor activity of indolopropellanes” (Bioorg Med Chem Lett, 2009).

Columns and labels:
[1] = molecular target: T1, Delta-type opioid receptor (Homo sapiens, UniProt P41143); experiment: Displacement of [3H]naltrindole from human delta opioid receptor expressed in CHO cells; assay type: cell-based
Procedure, shortened: (§1)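 Binding was run on CHO membranes at 0.5 mg protein per sample, incubated at 25 °C in 50 mM Tris–HCl pH 7.5 with the receptor-specific radioligand and 12 compound concentrations. Naloxone defined nonspecific binding. Values are means ± SEM from three experiments, each run in triplicate.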

Mu-type opioid receptor [2] = molecular target: T2, Mu-type opioid receptor (Homo sapiens, UniProt P35372); experiment: Displacement of [3H]DAMGO from human mu opioid receptor expressed in CHO cells; assay type: cell-based; procedure, shortened: as §1
T2 sequence (P35372 whole entry): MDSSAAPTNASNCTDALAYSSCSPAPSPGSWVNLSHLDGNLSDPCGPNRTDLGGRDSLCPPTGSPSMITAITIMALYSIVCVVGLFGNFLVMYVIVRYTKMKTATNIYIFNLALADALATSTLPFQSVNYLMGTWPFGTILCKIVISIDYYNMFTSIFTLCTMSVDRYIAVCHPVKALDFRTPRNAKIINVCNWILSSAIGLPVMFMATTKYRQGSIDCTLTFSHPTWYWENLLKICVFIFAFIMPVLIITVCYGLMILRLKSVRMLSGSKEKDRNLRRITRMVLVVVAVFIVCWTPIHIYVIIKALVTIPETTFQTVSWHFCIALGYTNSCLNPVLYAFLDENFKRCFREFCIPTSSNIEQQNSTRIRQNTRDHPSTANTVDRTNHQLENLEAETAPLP

[3] = molecular target: T3, Kappa-type opioid receptor (Homo sapiens, UniProt P41145); experiment: Displacement of [3H]U50488 from human kappa opioid receptor expressed in CHO cells; assay type: cell-based; procedure, shortened: as §1
T3 sequence (P41145 whole entry): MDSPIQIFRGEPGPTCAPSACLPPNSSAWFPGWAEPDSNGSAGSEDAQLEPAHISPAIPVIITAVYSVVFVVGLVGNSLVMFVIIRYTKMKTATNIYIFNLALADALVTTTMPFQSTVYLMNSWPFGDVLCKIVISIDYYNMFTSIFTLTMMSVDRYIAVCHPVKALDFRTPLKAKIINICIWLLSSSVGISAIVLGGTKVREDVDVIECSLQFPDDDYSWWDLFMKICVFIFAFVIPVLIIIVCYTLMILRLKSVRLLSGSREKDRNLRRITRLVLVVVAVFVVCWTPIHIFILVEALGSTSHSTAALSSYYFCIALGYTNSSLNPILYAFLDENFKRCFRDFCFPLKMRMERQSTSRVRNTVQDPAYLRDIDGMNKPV

Mu-type opioid receptor [4] = molecular target: T2, Mu-type opioid receptor; experiment: Agonist activity at human mu opioid receptor expressed in CHO cells assessed as stimulation of [35S]GTPgammaS binding by scintillation counting; assay type: functional, cell-based
Procedure, shortened: (§2)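 CHO cell membranes expressing the opioid receptor were incubated with varying concentrations of compound in the presence of 0.8 nM [35S]GTPγS. EC50 and Emax were derived from the concentration–response data. Values are means from three experiments, each run in triplicate.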

[5] = molecular target: T3, Kappa-type opioid receptor; experiment: Agonist activity at human kappa opioid receptor expressed in CHO cells assessed as stimulation of [35S]GTPgammaS binding by scintillation counting; assay type: functional, cell-based; procedure, shortened: as §2
[6] = molecular target: T1, Delta-type opioid receptor; experiment: Agonist activity at human delta opioid receptor expressed in CHO cells assessed as stimulation of [35S]GTPgammaS binding by scintillation counting; assay type: functional, cell-based; procedure, shortened: as §2
[7] = molecular target: Delta-type opioid receptor (Rattus norvegicus, UniProt P33533); experiment: Displacement of [3H]p-Cl-DPDPE from rat delta opioid receptor expressed in rat C6 cells
Delta-type opioid receptor (Rattus norvegicus, UniProt P33533), sequence (P33533 whole entry): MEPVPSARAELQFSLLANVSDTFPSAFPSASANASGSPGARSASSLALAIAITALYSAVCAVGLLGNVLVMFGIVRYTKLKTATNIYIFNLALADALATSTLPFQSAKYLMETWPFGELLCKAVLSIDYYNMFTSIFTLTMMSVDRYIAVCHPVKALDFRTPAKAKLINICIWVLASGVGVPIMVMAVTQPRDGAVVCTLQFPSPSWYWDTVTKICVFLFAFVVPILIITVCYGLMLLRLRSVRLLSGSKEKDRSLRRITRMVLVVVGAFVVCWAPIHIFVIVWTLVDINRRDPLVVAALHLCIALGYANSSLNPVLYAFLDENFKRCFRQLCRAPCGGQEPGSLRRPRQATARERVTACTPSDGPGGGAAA

T1 sequence (P41143 whole entry): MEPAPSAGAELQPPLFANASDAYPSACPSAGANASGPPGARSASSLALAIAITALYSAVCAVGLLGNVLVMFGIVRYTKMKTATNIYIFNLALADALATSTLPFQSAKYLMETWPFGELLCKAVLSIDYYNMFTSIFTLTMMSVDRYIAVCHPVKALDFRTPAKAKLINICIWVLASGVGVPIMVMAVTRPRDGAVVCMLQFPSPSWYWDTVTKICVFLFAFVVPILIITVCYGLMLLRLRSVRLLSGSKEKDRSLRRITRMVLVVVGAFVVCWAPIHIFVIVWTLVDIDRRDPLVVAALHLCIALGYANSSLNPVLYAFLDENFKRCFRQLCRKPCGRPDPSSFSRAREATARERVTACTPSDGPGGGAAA

SMILES	Ki [1] [nM]	Ki (Mu-type opioid receptor [2]) [nM]	Ki [3] [nM]	EC50 (Mu-type opioid receptor [4]) [nM]	Emax (Mu-type opioid receptor [4]) [%]	EC50 [5] [nM]	Emax [5] [%]	EC50 [6] [nM]	Emax [6] [%]	Ki [7] [nM]
CN1CC[C@]23Cc4[nH]c5ccccc5c4C[C@]2(Cc2ccc(O)cc23)C1	1120	104	1190	–	–	–	–	–	–	–
COc1c(O)ccc2c1[C@]13CCN(C)[C@H](C2)[C@]1(O)Cc1c([nH]c2ccccc12)C3	4.5	474	–	–	–	–	–	–	–	–
CN1CC[C@]23Cc4c(c5ccccc5n4C)C[C@]2(Cc2ccc(O)cc23)C1	268	40.2	1120	174	95.7	62.1	76.2	65	77.3	–
COc1ccc2c(c1)[C@]13CCN(CC4CC4)C[C@@]1(C2)Cc1c([nH]c2ccccc12)C3	6650	1420	2550	–	–	–	–	–	–	–
COc1ccc2c(c1)[C@]13CCN(C)C[C@@]1(C2)Cc1c(n(C)c2ccccc12)C3	> 10000	713	3810	–	–	–	–	–	–	–
COc1ccc2c(c1)[C@]13CCN(C)C[C@@]1(C2)Cc1c([nH]c2ccccc12)C3	765	1820	5120	–	–	–	–	–	–	–
Cn1c2c(c3ccccc31)C[C@@]13Cc4ccc(O)cc4[C@@]1(CCN(CC1CC1)C3)C2	1790	469	1520	–	–	–	–	–	–	–
COc1ccc2c(c1O)[C@]13CCN(C)[C@H](C2)[C@]1(O)Cc1c([nH]c2ccccc12)C3	21.8	1850	3160	–	–	–	–	–	–	–
Oc1ccc2c(c1)[C@]13CCN(CC4CC4)C[C@@]1(C2)Cc1c([nH]c2ccccc12)C3	2550	523	704	33	88.6	67.1	79.9	10	91.4	–
Oc1ccc2c3c1O[C@H]1c4[nH]c5ccccc5c4C[C@@]4(O)[C@@H](C2)N(CC2CC2)CC[C@]314 [NALTRINDOLE]	–	–	–	–	–	–	–	–	–	0.2
